This passage reports IC50, inhibition and Activity results from ChEMBL document CHEMBL1146177, “Total synthesis and biological evaluation of viscolin, a 1,3-diphenylpropane as a novel potent anti-inflammatory agent” (Bioorg Med Chem Lett, 2006).

As a reminder, the IC50 is the concentration needed to halve the response being measured. Read a high IC50 as weaker potency in that assay. A word on the inhibition: it is the relative decrease from the control value, in per cent.

The subject of data set [1] is BV-2. As to the kind of experiment: Inhibition of NOS-dependent nitric oxide production in mouse BV2 cells. The data set is classed as functional, cell-based. The method, boiled down: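 Murine BV2 microglial cells. NOX activity was read as ROS production and NOS activity as NO production. DPI (NOX inhibitor) and L-NAME (NOS inhibitor) served as positive controls. IC50 is the mean ± SEM of 5–6 experiments on different days with cells from different passages.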

Data set [2] can be described thus: Inhibition of PMA-induced ROS production in human leukocytes at 25 uM. It counts as functional. The note with it: Leukocyte.
Data set [3] in a line: Inhibition of PMA plus ionomycin-induced IFN-gamma production in human CD8+ leukocytes measured as mean channel fluorescence at 5 uM. The data set is classed as functional. Summed up:
(§1)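 Human leukocytes were stimulated with PMA plus ionomycin. IL-2 (CD4+ Th cells) and IFN-γ (CD8+ cells) were measured by intracellular cytokine staining and read as mean channel fluorescence. Significance was tested against activator alone (P<0.05).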

Data set [4] is described as follows: Inhibition of fMLP-induced ROS production in human leukocytes at 25 uM. The data set is classed as functional. The note with it: Leukocyte.
The subject of data set [5] is CD4+ve Th. In words: Inhibition of PMA plus ionomycin-induced IL2 production in human CD4+ Th cells measured as mean channel fluorescence at 25 uM. The data set is classed as functional. The method, boiled down:
as §1

In data set [6] the test system is CD4+ve Th. As to the kind of experiment: Inhibition of PMA plus ionomycin-induced IL2 production in human CD4+ Th cells measured as mean channel fluorescence at 5 uM. The data set is classed as functional. The method, boiled down:
as §1

Data set [7] can be described thus: Inhibition of PMA plus ionomycin-induced IFN-gamma production in human CD8+ leukocytes measured as mean channel fluorescence at 25 uM. It counts as functional. Summed up:
as §1

The nature of data set [8]: Cytotoxicity against microglial cells at 5 uM. The note with it: mouse, microglia.
Data set [9] can be described thus: Cytotoxicity against microglial cells at 10 uM. The note with it: mouse, microglia.
Data set [10] in a line: Cytotoxicity against microglial cells at 25 uM. The note with it: mouse, microglia.
Data set [11] relates to BV-2. As to the kind of experiment: Inhibition of LPS-induced TNFalpha production in mouse BV2 cells measured as mean channel fluorescence at 5 uM.
Data set [12] concerns BV-2. In words: Inhibition of LPS-induced TNFalpha production in mouse BV2 cells measured as mean channel fluorescence at 25 uM.
For data set [13], the system named is BV-2. In words: Inhibition of NADPH oxidase-dependent reactive oxygen species production in mouse BV2 cells.
A short description of data set [14]: Inhibition of PMA-induced ROS production in human PMN. The data set is classed as functional. Summed up:
(§2)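 Peripheral human neutrophils (PMN) or mononuclear cells (MNC) were stimulated with PMA (a PKC activator) or fMLP to induce ROS. IC50 is the mean ± SEM of 3–5 experiments on different days with cells from different donors.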

A short description of data set [15]: Inhibition of fMLP-induced ROS production in human PMN. It counts as functional. The method, boiled down:
as §2

The nature of data set [16]: Inhibition of PMA-induced ROS production in human mononuclear leukocytes. It counts as functional, cell-based. The method, boiled down: as §2
Data set [17] is described as follows: Inhibition of fMLP-induced ROS production in human mononuclear leukocytes. The data set is classed as functional, cell-based. Summed up:
as §2

Data set [18] is described as follows: DPPH radical scavenging activity. It counts as functional.
The target of data set [19] is T1, Protein kinase C (PKC) (Homo sapiens) (UniProt O94806+P41743+P17252+P05129+Q05655+P05771+Q05513+Q02156+P24723+Q15139+Q04759). As to the kind of experiment: Inhibition of PKC in human peripheral leucocytes at 5 uM by ELISA. It counts as cell-based. The method, boiled down:
(§3)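 Protein kinase activity in human leukocytes is expressed as % inhibition relative to drug-free samples (taken as 100%). Values are the mean ± SEM of 3 experiments on different days with cells from different donors.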

Data set [20] is described as follows: Inhibition of fMLP-induced calcium mobilisation in human peripheral leukocytes at 5 uM. The data set is classed as functional. Summed up: (§4)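 Human leukocytes were preloaded with Fura-2, and intracellular Ca2+ rise was followed after fMLP stimulation. Inhibition is expressed as % of the calcium increment in drug-free samples (taken as 100%). Values are the mean ± SEM of 3 experiments on different days with different donors.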
For orientation: Calcium flux is commonly read through the fluorescence of an indicator in the cells.

Data set [21] addresses T1, Protein kinase C (PKC) (Homo sapiens). As to the kind of experiment: Inhibition of PKC at 25 uM by ELISA. The data set is classed as protein assay. The method, boiled down:
as §3
(In general: ELISA stands for enzyme-linked immunosorbent assay.)

A short description of data set [22]: Inhibition of fMLP-induced calcium mobilisation in human peripheral leukocytes at 25 uM. The data set is classed as functional. Summed up: as §4

The molecule `COc1cc(CCCc2c(OC)cc(OCc3ccccc3)c(OC)c2OC)ccc1OCc1ccccc1` displayed an IC50 with BV-2 [1] of 20 µM. Also, the values for the inhibition at 25 µM in data set [2] and in data set [4] were 20% and 37%, respectively. In addition, the Activity in data set [3] was 59; with CD4+ve Th [5] it was 102; with CD4+ve Th [6], 100; in [7] it was 65; in data set [8] it was 14.6%; in [9], 8.9%. Further, the Activity is 9.6% in data set [10], 164 with BV-2 [11] and 154 in the data set on BV-2 [12].

Turning to `COc1cc(C/C=C/c2c(OC)cc(OCc3ccccc3)c(OC)c2OC)ccc1OCc1ccccc1`, the IC50 with BV-2 [1] is 19 µM. Also, the inhibition at 25 µM in data set [2] came out at 20%; in data set [4] it was 37%. Further, the Activity in data set [3] is 60; in the data set on CD4+ve Th [5], 103; with CD4+ve Th [6], 101; in data set [7] it was 65; in data set [8], 8.6%; in data set [9], 8.1%. The Activity in [10] was determined as 10%; with BV-2 [11], 164; in the data set with BV-2 [12] it was 155.

Take `c1ccc2c(c1)[I+]c1ccccc1-2` [DIPHENYLENEIODONIUM]: inhibition with BV-2 [13] was half-maximal at 10.2 µM (IC50).

`COC(=O)[C@@H](N)CCCNC(=N)N[N+](=O)[O-]` [L-NAME] showed an IC50 in the data set with BV-2 [1] of 36 µM.

For the molecule `O=c1c(O)c(-c2ccc(O)c(O)c2)oc2cc(O)cc(O)c12` [QUERCETIN], the IC50 is 5.5 µM in data set [14], 2.5 µM in data set [15], 3.1 µM in [16] and 4 µM in data set [17].

`Cc1c(C)c2c(c(C)c1O)CCC(C)(C(=O)O)O2` (stereo unspecified) [TROLOX] returned an IC50 in data set [18] of 40.5 µM.

Regarding `COc1cc(CCCc2c(OC)cc(O)c(OC)c2OC)ccc1O` [VISCOLIN], the IC50 in [14] was 12 µM; in [15], 1.4 µM; in [16] it was 8.3 µM; in data set [17] it was 2.5 µM; in the data set with BV-2 [1], 24 µM; in data set [18] it was 49.2 µM. In the data set with BV-2 [13], this molecule yielded a concentration for half-maximal inhibition (IC50) of 29.2 µM. The inhibition in data set [19] is 34.4%; in data set [21] it was 48.8%. Moreover, the inhibition at 5 µM in [20] was found to be 36.7%. For the same molecule, the Activity came out at 72 in [3]; 112 in the data set on CD4+ve Th [5]; 99 in the data set with CD4+ve Th [6]; 67 in data set [7]; 9.6% in data set [8]; 8.9% in data set [9]. Further, the Activity is 14.6% in data set [10], 155 with BV-2 [11] and 121 in the data set on BV-2 [12]. For the same molecule, in data set [22], the inhibition at 25 µM was 53.5%.
